# This excerpt belongs to a sample that is enriched for hits.
# TLR4-MyD88 BLA: inhibitors of TLR4-MyD88 association in cells, primary screen, cell-based, HeLa CL3-4, BLA complementation, FRET ratio. Toll-like receptor 4 (Homo sapiens) + Myeloid differentiation primary response protein …. HeLa CL3-4 TLR4/MyD88 BLA complementation. inhibition, % at 8.4 µM. 200,000 compounds, 0.18% hits; in the data active = inhibition above about 25%;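 also: 0% = vehicle and 100% = reference inhibitor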
# Target sequence (O00206 whole entry, looked up): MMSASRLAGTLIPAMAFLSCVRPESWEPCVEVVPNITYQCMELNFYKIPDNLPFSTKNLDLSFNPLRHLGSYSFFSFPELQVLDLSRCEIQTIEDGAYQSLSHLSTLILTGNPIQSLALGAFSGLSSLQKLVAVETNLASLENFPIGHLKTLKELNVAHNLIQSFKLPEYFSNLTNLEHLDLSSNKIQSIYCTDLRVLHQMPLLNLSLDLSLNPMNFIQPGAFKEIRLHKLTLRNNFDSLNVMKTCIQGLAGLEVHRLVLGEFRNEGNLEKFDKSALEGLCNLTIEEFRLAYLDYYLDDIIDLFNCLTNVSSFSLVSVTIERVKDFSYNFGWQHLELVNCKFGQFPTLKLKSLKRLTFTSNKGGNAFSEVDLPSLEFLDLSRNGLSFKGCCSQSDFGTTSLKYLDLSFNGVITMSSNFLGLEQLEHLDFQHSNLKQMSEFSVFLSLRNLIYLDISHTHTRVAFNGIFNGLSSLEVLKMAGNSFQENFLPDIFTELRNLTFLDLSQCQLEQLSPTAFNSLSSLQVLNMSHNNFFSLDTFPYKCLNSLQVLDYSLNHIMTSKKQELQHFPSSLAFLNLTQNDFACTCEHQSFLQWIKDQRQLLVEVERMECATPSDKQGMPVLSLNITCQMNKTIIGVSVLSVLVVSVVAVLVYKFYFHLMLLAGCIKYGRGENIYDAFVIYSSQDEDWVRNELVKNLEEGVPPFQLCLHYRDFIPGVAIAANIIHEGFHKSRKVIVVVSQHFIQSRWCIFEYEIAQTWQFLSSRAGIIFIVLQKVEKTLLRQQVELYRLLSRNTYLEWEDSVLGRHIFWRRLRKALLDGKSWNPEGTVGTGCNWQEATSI
# Target sequence (Q99836 whole entry, looked up): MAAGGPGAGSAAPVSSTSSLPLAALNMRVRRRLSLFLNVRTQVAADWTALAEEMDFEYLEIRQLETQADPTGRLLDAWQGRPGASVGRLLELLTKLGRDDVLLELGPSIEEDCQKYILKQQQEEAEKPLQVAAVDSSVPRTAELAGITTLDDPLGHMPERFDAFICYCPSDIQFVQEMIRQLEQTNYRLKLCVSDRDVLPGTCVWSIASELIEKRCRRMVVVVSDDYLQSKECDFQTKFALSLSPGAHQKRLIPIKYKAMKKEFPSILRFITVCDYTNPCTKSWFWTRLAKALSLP
# CHOP inhibitor: inhibitors of CHOP promoter induction, primary screen, cell-based, unfolded protein response, luciferase reporter; CHO-K1 CHOP-promoter luciferase, tunicamycin-induced, 15-18 h; inhibition, % at 10 µM; 220,000 compounds, 3.8% hits; AID 2732, 2010;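 active = compounds that reduced the stress-induced luciferase reporter signal by more than about 70% of percent inhibition, limit read from the data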;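 also: 0% = tunicamycin plus vehicle and 100% = wells without tunicamycin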
# XBP1 UPR activ: activators of adaptive XBP1 UPR arm, primary screen, cell-based, CHO-XBP1 luciferase reporter, luminescence, uHTS; activation, % at 20 µM; AID 463104, 2010; 330,000 compounds, 0.33% hits; IRE1-XBP1 UPR activation; percent of tunicamycin response, DMSO as zero;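 active = versus positive control, 20 µM dose yields 30% or more activation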;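 also: 100% = tunicamycin at 10 µg/mL and 0% = DMSO only wells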
#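 Signal: luciferase luminescence; Assay system: CHO-XBP1 luciferase reporter cells; Amount: one thousand reporter cells per well; Dosing: 20 µM single concentration, DMSO 1%; Benchmarks: high control tunicamycin 10 µg/mL final, low control DMSO vehicle only; Schedule: 6 h compound exposure at 37 °C, 5% CO2; Evaluation: percent activation relative to tunicamycin reference.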
# NOD2-RIPK2 inh: NOD2-RIPK2 binding disruptors in cells, primary screen, fluorescence, CHO cells, BLA complementation. Receptor-interacting serine/threonine-protein kinase 2 (Homo sapiens), O43353. inhibition, % at 4.98 µM. CCF4 ratio. 360,000 compounds, 0.38% hits; in the data active = inhibition above about 21%;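 also: 0% = vehicle only and 100% = reference blocker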
# CHOP UPR activ: activators of apoptotic CHOP UPR arm, primary screen, cell-based, CHO-CHOP luciferase reporter, luminescence, uHTS | UPR activation; percent of tunicamycin response over DMSO baseline | activation, % at 10 µM | 330,000 compounds, 0.34% hits;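 active = at 10 µM dose, activation of 40% or more, normalized to positive control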;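 also: 100% = tunicamycin at 10 µg/mL and 0% = DMSO alone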
#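 measured by = luciferase luminescence | assay system = CHO-CHOP cells, stable luciferase reporter of PERK-eIF2a-CHOP signalling | amount = 500 reporter cells seeded per well | timing = 6 h compound exposure at 37 °C after overnight seeding | controls = positive tunicamycin 10 µg/mL, negative DMSO alone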
# TLR9-MyD88 inh: inhibitors of TLR9-MyD88 association in cells, primary screen, cell-based, CHO, BLA complementation, fluorescence. Toll-like receptor 9 (Homo sapiens) + Myeloid differentiation primary response protein …. CCF4 FRET ratio. inhibition, % at 4.98 µM. 340,000 compounds, 0.21% hits;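 active = inhibition above the mean over all tested compounds plus 3 SD, cut at about 21% in these data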;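 also: 0% = DMSO only wells and 100% = clavulanate BLA inhibitor control wells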
# * marks the source's active call; other numbers are inactive results; / = no result shown.
SMILES,TLR4-MyD88 BLA,CHOP inhibitor,XBP1 UPR activ,NOD2-RIPK2 inh,CHOP UPR activ,TLR9-MyD88 inh
CCCCCCn1c(=O)c(C(=O)Nc2c(C)n(C)n(-c3ccccc3)c2=O)c(O)c2ccccc21,/,89.7*,4.3,-11.8,1.1,-4.5
Oc1ccc2c3c1O[C@H]1c4oc5ccccc5c4C[C@@]4(O)C(C2)N(CC2CC2)CCC314 (some centres not stated),/,-22.8,/,/,/,/
C=CCNC(=O)c1c(N)n(Cc2ccco2)c2nc3ccccc3nc12,-12.0,76.9*,-2.8,-13.9,-0.4,-9.6
Cc1ccccc1N1C(=O)NC(=O)/C(=C\c2cc(Br)c(N3CCOCC3)o2)C1=O,-2.4,72.3*,3.3,-13.2,17.8,1.4
Oc1ccc2c3c1OC1c4[nH]c5ccccc5c4C[C@@]4(O)C(C2)N(CC2CC2)CC[C@]314 (some centres not stated),/,/,0.0,11.4,0.4,-7.0
O=C(CNC(=O)c1ccc(Br)cc1)Nc1ccc(Br)cc1C(=O)c1ccccc1,1.4,76.9*,1.0,-4.3,-0.3,2.8
CCOC(=O)Cc1csc(NC(=O)c2c(O)c3ccccc3n(CCC(C)C)c2=O)n1,2.8,89.4*,-1.7,1.3,12.0,-5.9
CCOc1ccc(N=Cc2c(O)n(CCc3ccc(OC)c(OC)c3)c(=O)[nH]c2=O)cc1,/,89.9*,-6.0,4.0,1.2,4.7
CC(Cc1ccc(OCC(=O)O)cc1)NCC(O)c1cccc(Cl)c1 (configuration not stated),/,24.2,/,/,/,/
C=C1C(=O)OC2CCN3CC=C(COC(=O)C(C)(O)C4(CO4)C1C)C23 (configuration not stated),/,/,/,-2.1,/,/
O=C1NC(=O)C2(CCCC2)C(=O)N1,/,/,/,-5.0,/,12.0
Cc1cc2c(C(C)C)c(O)c(O)c(C=O)c2c(O)c1-c1c(C)cc2c(C(C)C)c(O)c(O)c(C=O)c2c1O,-14.9,109.4*,/,2.1,/,/
CC(C)CCCn1c(O)c(/C=C2/C=CC=N2)c(=O)[nH]c1=O,1.6,85.1*,3.0,8.7,0.9,-6.3
C[C@]12Cc3cn4c(nc3C=C1CCC1C2CC[C@@]2(C)[C@H]1CC[C@@]2(O)C#N)nc1ccccc14 (some centres not stated),/,7.1,/,/,/,/
C1=C(c2c[nH]c3ccccc23)CCNC1,10.4,76.5*,2.0,/,1.1,/
COc1ccc(CCNC(=O)c2c(N)n(CCN3CCOCC3)c3nc4ccccc4nc23)cc1,-28.9,75.7*,1.2,-3.5,3.3,-10.2
c1coc(CN2Cc3ccccc3-n3nncc3C2)c1,/,/,/,-1.6,/,14.1
Clc1ccc2c(c1)C(c1ccccc1Cl)=NCc1nnc(N3CCN(CCOc4ccccc4)CC3)n1-2,-3.9,88.3*,-1.9,0.4,0.1,0.8
COc1cccc(/C=C2\N=C(c3cncc(Br)c3)OC2=O)c1,18.3,85.2*,0.5,-1.5,0.6,-2.2
O=c1[nH]c(=O)n(CCC2=CCCCC2)c(O)c1/C=N/Nc1cccc2ccccc12,/,71.4*,-2.4,-18.8,-0.5,-11.0
CCCCCCn1c(=O)c(C(=O)Nc2nc(CC(=O)OCC)cs2)c(O)c2ccccc21,/,84.5*,-2.0,-8.2,17.9,-0.1
CCCn1c(C)c(C(=O)c2ccc3ccccc3c2)c2ccccc21,/,-17.7,/,/,/,/
Cc1ccc(N2C(=O)NC(=O)C3(Cc4ccccc4N4CCN(c5ccccc5)CC43)C2=O)cc1 (configuration not stated),0.3,70.5*,3.6,-0.7,-0.2,5.5
N#CC(=Cc1ccc(O)c(O)c1)C(N)=S,/,-1.7,/,/,/,/
CCN1C[C@]2(C)CC[C@H](O)[C@@]34C5C[C@@H]6[C@@H](OC)C[C@@](O)(C5[C@H]6O)[C@@H](CC23)C14 (some centres not stated),/,24.0,/,/,/,/
SMILES,TLR4-MyD88 BLA,CHOP inhibitor,XBP1 UPR activ,NOD2-RIPK2 inh,CHOP UPR activ,TLR9-MyD88 inh
CC(C)c1ccc(N2C(=O)NC(=O)/C(=C/C=C/c3ccco3)C2=O)cc1,3.1,103.2*,/,-12.5,/,1.0
CN(C)[C@@H]1C(=O)C(C(N)=O)=C(O)[C@@]2(O)C(=O)C3=C(O)c4c(O)cccc4[C@@](C)(O)C3[C@H](O)C12 (some centres not stated),/,/,-5.8,4.0,-1.3,-0.8
Nc1c(C(=O)NCCN2CCOCC2)c2nc3ccccc3nc2n1Cc1ccccc1,/,34.1,-5.1,3.8,0.0,-9.3
CCOC(=O)[C@]12Cc3ccccc3[C@H]1N(CCC(=O)OC)C(=O)c1cc(OC)ccc12,/,/,/,3.7,/,/
CCNC(=O)[C@H]1O[C@@H](n2cnc3c(N)ncnc32)C(O)[C@H]1O (some centres not stated),/,-16.9,/,/,/,/
CCOc1cccc(=NC2CCCCC2)c2c(C)n(C)c(C)c12,/,78.7*,-1.6,-7.3,8.1,/
O=C(O)c1ccc2c(c1)C1C(Cl)C(Sc3ccccc3[N+](=O)[O-])CC1C(c1cccc([N+](=O)[O-])c1)N2 (configuration not stated),1.1,81.2*,/,5.1,/,2.1
O=C1/C(=C/c2ccccc2)C[C@@]2(O)[C@H]3Cc4ccc(O)c5c4[C@@]2(CCN3CC2CC2)C1O5 (some centres not stated),/,/,-9.4,35.0*,27.5,7.3
Clc1ccc2c(c1)C(c1ccccc1Cl)=NCc1nnc(N3CCN(CCSc4ccccc4)CC3)n1-2,11.7,53.5,-3.9,3.3,-0.9,-1.0
NC(=O)CN1CC(O)CC1=O (configuration not stated),/,14.1,/,/,/,/
N[C@@H](Cn1ccc(=O)[nH]c1=O)C(=O)O,/,-12.3,/,/,/,/
Cc1ccc(CN2C(=O)NC(=O)C3(Cc4c(nc5ccccn5c4=O)N4CCCCCC43)C2=O)cc1 (configuration not stated),-0.2,86.3*,2.4,-7.7,8.2,-0.8
COc1ccc(CCn2c(O)c(C=Nc3ccc(NC(C)=O)cc3)c(=O)[nH]c2=O)cc1OC,/,2.4,-4.0,-1.4,-0.3,/
CCOC(=O)[C@]12Cc3ccc4ccccc4c3[C@H]1N(Cc1ccccc1)C(=O)c1ccccc12,/,/,/,-7.5,/,/
O=c1[nH]c(=O)n(Cc2ccccc2)c(O)c1/C=C1\C=Nc2ccccc21,10.9,83.0*,12.0,-13.4,-3.4,3.7
C=CCn1c(O)c(C=Nc2ccc(N(CC)CC)cc2)c(=O)[nH]c1=O,-4.5,70.7*,1.5,-8.6,-0.1,1.6

# Screening results as filed in PubChem BioAssay.
